Experimental data from ChEMBL document CHEMBL4477165, “Eremophilane-Type Sesquiterpenoids from an Acremonium sp. Fungus Isolated from Deep-Sea Sediments” (J Nat Prod, 2016).

Key:
RAW264.7 [1] = test: Antiinflammatory activity in mouse RAW264.7 cells assessed as inhibition of LPS-induced NO production at 50 uM by Griess assay; type: functional
How it was run: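 RAW 264.7 cells grown in DMEM with 10% FBS, penicillin/streptomycin, 37 °C, 5% CO2. Seeded 5 × 10^4 cells/well for 24 h, then given sample (final 50 μM, 1% DMSO) plus 2 μg/mL LPS for 24 h. Supernatant mixed with Griess reagents I and II, absorbance read at 540 nm. % inhibition computed against LPS-only (model) and no-LPS (blank) wells.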

RAW264.7 [2] = test: Antiinflammatory activity in mouse RAW264.7 cells assessed as inhibition of LPS-induced NO production by Griess assay; type: functional, cell-based
How it was run: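 RAW 264.7 cells in DMEM/10% FBS seeded at 5 × 10^4 per well for 24 h. Samples added in DMSO (1% final) together with 2 μg/mL LPS and incubated 24 h. Nitrite read at 540 nm by Griess reagent.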

[3] = Cytotoxicity against mouse RAW264.7 cells assessed as reduction in cell viability after 24 hrs by MTT assay; type: cell-based
How it was run: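 MTT viability test in RAW 264.7 cells plated at 5 × 10^3 per well for 24 h. Cells were treated with sample at final 50 μM in 1% DMSO for 24 h. 1% DMSO served as vehicle control and cell-free medium as blank. MTT was added for 4 h, formazan dissolved in DMSO, and absorbance read at 490 nm.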

[4] = Cytotoxicity against mouse RAW264.7 cells assessed as cell survival at 50 uM after 24 hrs by MTT assay; type: cell-based; settings: read-out: Survival
How it was run: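 RAW 264.7 mouse macrophages in DMEM with 10% FBS, penicillin and streptomycin, at 37 °C under 5% CO2. Seeded at 5 × 10^3 cells/well for 24 h, then exposed 24 h to samples at 50 μM final (1% DMSO; vehicle and cell-free blanks). MTT added, 4 h, medium replaced with DMSO, absorbance read at 490 nm.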

RAW264.7 [5] = test: Inhibition of NF-kappaB (unknown origin) expressed in mouse RAW264.7 cells at 50 uM pretreated for 1 hr followed by stimulation with LPS measured after 6 hrs by luciferase reporter gene assay; type: cell-based
How it was run: (§1)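 RAW 264.7 cells stably carrying a pNF-κB-Luc reporter, kept in DMEM/10% FBS with geneticin 500 μg/mL, 37 °C. Pretreated 1 h with sample (0.78–200 μM) and then stimulated with E. coli 055:B5 LPS for 6 h. […] Triplicates, mean ± SD; IC50 by sigmoidal nonlinear regression.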

[6] = Inhibition of NF-kappaB (unknown origin) expressed in mouse RAW264.7 cells pretreated for 1 hr followed by stimulation with LPS measured after 6 hrs by luciferase reporter gene assay; type: cell-based; how it was run: as §1

| Structure (SMILES) | inhibition at 50 µM (RAW264.7 [1]) [%] | IC50 (RAW264.7 [2]) [µM] | CC50 at 24 h [3] [µM] | viability at 24 h, 50 µM [4] [%] | inhibition (RAW264.7 [5]) [%] | IC50 [6] [µM] |
| --- | --- | --- | --- | --- | --- | --- |
| C/C=C/CCC(=O)O[C@H]1C=CC2=C[C@]3(O)OC(=O)C(C)=C3C[C@]2(C)[C@H]1C | 92 | 15 | > 50 | > 90 | 42 | 72 |
| C=C(C(=O)O)[C@@H]1C[C@@]2(C)C(=CC1=O)C=C[C@H](O)[C@@H]2C | 11 |  | > 50 | > 90 |  |  |
| C/C=C/CCC(=O)O[C@H]1C=CC2=C[C@]3(O)OC(=O)C(CO)=C3C[C@]2(C)[C@H]1C | 63 | 26 | > 50 | > 90 | 20 |  |
| CC1=C2C[C@@]3(C)C(=C[C@@H](O)[C@@H](O)[C@@H]3C)C=C2OC1=O | 23 |  | > 50 | > 90 |  |  |
| C=C(CO)[C@@H]1C[C@@]2(C)C(=CC(=O)C[C@@H]2C)C[C@H]1O | 7 |  | > 50 | > 90 |  |  |
| C=C(C)[C@@H]1C[C@@]2(C)C(=C[C@H](O)C[C@@H]2C)C[C@H]1O | 24 |  | > 50 | > 90 |  |  |
| CC1=C2C[C@@]3(C)C(=C[C@@H](O)[C@H](O)[C@@H]3C)C=C2OC1=O | 11 |  | > 50 | > 90 |  |  |
| CC1=C2C[C@@]3(C)C(=C[C@H](O)[C@@H](O)[C@@H]3C)C=C2OC1=O | 21 |  | > 50 | > 90 |  |  |
| O=c1c(O)c(-c2ccc(O)c(O)c2)oc2cc(O)cc(O)c12 [QUERCETIN] |  | 15 | > 50 |  |  |  |
| C=C(C)[C@@H]1C[C@@]2(C)C(=CC1=O)C[C@H](OC(C)=O)C[C@@H]2C | 29 |  | > 50 | > 90 |  |  |
| C=C(C)[C@@H]1C[C@@]2(C)C(=CC1=O)[C@H](O)[C@H](O)C[C@@H]2C | 22 |  | > 50 | > 90 |  |  |
| C=C(C(=O)O)[C@@H]1C[C@@]2(C)C(=CC1=O)C=C[C@H](OC(=O)CC/C=C/C)[C@@H]2C | 97 | 8 | > 50 | > 90 | 40 | 78 |
| CC(=O)O[C@H]1C(=O)C=C2C=C3OC(=O)C(C)=C3C[C@]2(C)[C@H]1C | 68 | 22 | > 50 | > 90 |  |  |
| CC(=O)O[C@H]1[C@H](O)C=C2C=C3OC(=O)C(C)=C3C[C@]2(C)[C@H]1C | 36 |  | > 50 | > 90 |  |  |
| S=C(S)N1CCCC1 [PYRROLIDINE DITHIOCARBAMATE] |  |  |  |  |  | 37 |
| C=C(C)[C@@H]1C[C@@]2(C)C(=C[C@H](O)C[C@@H]2C)C[C@H]1OC(C)=O | 30 |  | > 50 | > 90 |  |  |
| C=C(C)[C@@H]1C[C@@]2(C)C(=CC1=O)C[C@H](O)C[C@@H]2C | 16 |  | > 50 | > 90 |  |  |
| CC1=C2C[C@@]3(C)C(=CC(=O)C(O)=C3C)C=C2OC1=O | 16 |  | > 50 | > 90 |  |  |
| C=C(C)[C@@H]1C[C@@]2(C)C(=CC(=O)C[C@@H]2C)C[C@H]1O | 4 |  | > 50 | > 90 |  |  |
| C/C=C/CCC(=O)O[C@H]1C=CC2=CC(=O)[C@H](/C(C=O)=C\OC)C[C@]2(C)[C@H]1C | 66 | 25 | > 50 | > 90 | 38 |  |
| CC1=C2C[C@]3(C)[C@@H](C)C=C[C@H](O)[C@]3(O)C=C2OC1=O | 12 |  | > 50 | > 90 |  |  |
| CC1=C2C[C@]3(C)[C@@H](C)C=C[C@H](O)[C@@]3(O)C=C2OC1=O | 7 |  | > 50 | > 90 |  |  |
| C/C=C/CCC(=O)O[C@H]1C=CC2=CC(=O)/C(=C(\C)C(=O)O)C[C@]2(C)[C@H]1C | 46 | 45 | > 50 | > 90 |  |  |
| C=C(CO)[C@@H]1C[C@@]2(C)C(=C[C@H](O)C[C@@H]2C)C[C@H]1O | 15 |  | > 50 | > 90 |  |  |
